This is a sample that favours compounds with a hit; in the whole collection about 0.72% have one here.
hIAP activ: human IAP activators, primary screen, biochemical, luminescence, uHTS | purified human IAP, CDP-Star luminescence, 30 min; stronger effect = higher value; 1 = vehicle-only enzyme, 0 = enzyme-free background | Intestinal-type alkaline phosphatase (Homo sapiens), P09923 | activation factor at 10 µM | 0.16% of 330,000 active;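 active = activation factor of the enzyme at least 2-fold when tested at 20 µM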
Target sequence (P09923 whole entry, looked up): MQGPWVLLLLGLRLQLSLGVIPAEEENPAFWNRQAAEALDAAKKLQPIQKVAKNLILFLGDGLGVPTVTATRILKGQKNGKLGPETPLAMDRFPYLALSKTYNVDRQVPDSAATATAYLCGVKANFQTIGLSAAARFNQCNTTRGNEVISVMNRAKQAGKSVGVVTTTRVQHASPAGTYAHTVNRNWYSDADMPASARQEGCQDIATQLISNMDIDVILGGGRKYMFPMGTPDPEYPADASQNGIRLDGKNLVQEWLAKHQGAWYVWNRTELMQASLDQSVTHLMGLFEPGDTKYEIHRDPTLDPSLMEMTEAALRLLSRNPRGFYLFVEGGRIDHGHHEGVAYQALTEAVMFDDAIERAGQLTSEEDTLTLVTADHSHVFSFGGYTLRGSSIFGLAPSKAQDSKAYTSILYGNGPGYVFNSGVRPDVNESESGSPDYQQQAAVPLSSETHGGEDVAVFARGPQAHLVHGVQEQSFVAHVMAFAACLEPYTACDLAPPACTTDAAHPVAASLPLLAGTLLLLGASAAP
mIAP activ: activators of mouse IAP, primary screen, biochemical, luminescence, uHTS | intestinal alkaline phosphatase [Mus musculus] | muIAP, CDP-Star luminescence, 30 min; stronger effect = higher value; 1 = vehicle-only enzyme signal, 0 = enzyme-free wells | activation factor at 10 µM | 0.24% of 330,000 active | AID 2805, 2010;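 active = activation factor of at least 2 at 20 µM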
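Assay system: mouse IAP enzyme; Reagent: CDP-Star chemiluminescent phosphatase substrate; Compound: DMSO-dissolved test compounds; Incubation: 30 min, room temperature; Technique: luminescence from enzymatic CDP-Star hydrolysis; Controls: DMSO-only wells and no-enzyme negative control.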
mIAP block: inhibitors of mouse IAP, primary screen, biochemical, luminescence, uHTS | AID 2806, 2010 | intestinal alkaline phosphatase [Mus musculus] | inhibition, % at 10 µM | 0.2% of 330,000 active | purified mouse IAP, CDP-Star luminescence, 30 min;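 active = inhibition of at least 40% at 10 µM in the primary screen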;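 note: plate controls were DMSO with enzyme for no effect and no enzyme wells for full effect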
bIAP activator: bovine intestinal alkaline phosphatase activators, primary screen, biochemical, bovine IAP, CDP-star luminescence | activation factor at 20 µM | alkaline phosphatase, intestinal [Bos taurus] | 0.17% of 200,000 active | AID 1016, 2008 | purified bovine IAP, 30 min; stronger effect = higher value; fold of DMSO-control signal, blank-subtracted;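 active = activation factor of 2 or more at 20 µM, a signal rise over negative controls twice the positive control's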
bIAP inhibitor: bovine intestinal alkaline phosphatase inhibitors, primary screen, selectivity assay for TNAP inhibitor project, biochemical, bovine IAP, CDP-star luminescence; 190,000 tested, under 10 active; AID 1019, 2008; inhibition, % at 20 µM; purified bovine IAP, 30 min;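 active = over 50% inhibition of intestinal alkaline phosphatase at 20 µM in the single-dose screen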
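System: purified bovine intestinal alkaline phosphatase (IAP) enzyme; Input: IAP diluted 1/65,000,000 in the well; Measured by: CDP-star luminescence signal; Compound dosing: 20 µM single dose; Incubation: 30 min reaction at room temperature.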
hIAP inh: human IAP inhibitors, primary screen, biochemical, luminescence, uHTS. purified IAP, CDP-Star luminescence, 30 min. inhibition, % at 10 µM. 0.12% of 330,000 active. AID 2544, 2010;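 active = inhibition reaching a set limit with compound at 10 µM in the primary screen, cut at about 35% in these data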;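 note: plate controls were DMSO wells with enzyme for no effect and no-enzyme buffer wells for full effect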
mIAP inh conf: inhibitors of mouse IAP, confirmation, biochemical, luminescence, single concentration. purified mouse IAP, CDP-Star luminescence, 30 min. inhibition, % at 10 µM. AID 434971, 2010. 4.7% of 11,000 active. shares compounds with mIAP block;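 active = inhibition of at least 40% at 10 µM in either of the two replicates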;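 note: plate controls were DMSO wells with enzyme for no effect and buffer wells lacking enzyme for full effect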
An asterisk follows results filed as active.

Results for O=C(Nc1ccc(Cl)cc1)N[C@@H]1c2c(ccc3ccccc23)OC[C@@H]1CO ?
hIAP activ: 1.11; mIAP activ: 13.2*; mIAP block: inactive; bIAP activator: 1.1; bIAP inhibitor: -11.4; hIAP inh: -10.6; mIAP inh conf: -385.4

How did CCCCN1C(=O)/C(=C/C=C2\N(C)c3ccccc3C2(C)C)SC1=S do in these assays?
hIAP activ: 0.767; mIAP activ: 0.486; mIAP block: 51.4*; bIAP activator: 0.5; hIAP inh: 23.3; mIAP inh conf: 43.4*

Results for C[C@H](CO)N1C[C@H](C)[C@@H](CN(C)S(=O)(=O)c2ccccc2)Oc2ccc(NC(=O)C3CCCCC3)cc2C1=O ?
hIAP activ: 1.04; mIAP activ: 1.24; mIAP block: -24.3; hIAP inh: -4.1

What do the screens show for `O=C1SCCC1NS(=O)(=O)c1ccc([N+](=O)[O-])cc1` (stereo not given)?
hIAP activ: 1.11; mIAP activ: 1.01; mIAP block: -0.6; hIAP inh: -11.4

How did COc1cc(OC)c(NC(=O)CN(C)S(=O)(=O)c2ccc3[nH]c(=O)oc3c2)cc1Cl do in these assays?
hIAP activ: 1.21; mIAP activ: 0.363; mIAP block: 63.7*; hIAP inh: -21.0; mIAP inh conf: 85.9*

How did COc1cc(/C=N/N2C(=O)CSC2=S)ccc1O do in these assays?
hIAP activ: 1.03; mIAP activ: 0.475; mIAP block: 52.5*; bIAP activator: 0.7; bIAP inhibitor: 26.1; hIAP inh: -2.9; mIAP inh conf: 65.0*

Results for S=C(NCc1ccccc1)NC1CCSc2ccccc21 (stereo not given) ?
hIAP activ: 1.06; mIAP activ: 4.42*; mIAP block: -341.5; hIAP inh: -5.7; mIAP inh conf: -151.4

Results for Nc1c(C(=O)Nc2ccc(Br)cc2)sc2nc(-c3ccco3)ccc12 ?
hIAP activ: 0.692; mIAP activ: 0.627; mIAP block: 37.3; bIAP activator: 1; bIAP inhibitor: 0.0; hIAP inh: 30.8

Results for CCCCCCNC(=O)N[C@@H](C(=O)NCCC[C@H]1CN2C(=NC[C@@H]2Cc2ccccc2)N1CCc1cccc(OC)c1)C(C)C ?
hIAP activ: 1.11; mIAP activ: 3.31*; mIAP block: -230.6; hIAP inh: -10.7; mIAP inh conf: -210.8

Results for Cc1sc(NC(=O)/C=C/c2ccco2)c(C(=O)O)c1C ?
hIAP activ: 1; mIAP activ: 0.983; mIAP block: 1.7; hIAP inh: 0.0

How did CS(=O)c1ccccc1COC(=O)Nc1cccc(Cl)c1 (stereo not given) do in these assays?
hIAP activ: 0.805; mIAP activ: 1.16; mIAP block: -16.4; bIAP activator: 1; bIAP inhibitor: -2.9; hIAP inh: 19.5

What do the screens show for `COc1ccc(CCN2C(=O)/C(=C\c3ccco3)SC2=S)cc1OC`?
hIAP activ: 1.01; mIAP activ: 0.584; mIAP block: 41.6*; bIAP activator: 0.9; bIAP inhibitor: 6.1; hIAP inh: -1.1; mIAP inh conf: 45.4*

How did CCCCCCC(=O)Nc1ccc(Br)cn1 do in these assays?
hIAP activ: 1.11; mIAP activ: 0.963; mIAP block: 3.7; hIAP inh: -11.4

What do the screens show for `N/C(=N\OC(=O)c1ccc([N+](=O)[O-])cc1)c1cccnc1`?
hIAP activ: 0.976; mIAP activ: 1.04; mIAP block: -4.2; bIAP activator: 0.9; bIAP inhibitor: 5.6; hIAP inh: 2.4

Screening data (PubChem BioAssay)
